Screening data (PubChem BioAssay)
STAT3 inh – IL-6 driven STAT3 reporter inhibitors, primary screen, U3A cells, luciferase, luminescence, MLSCN library; IL-6 STAT3-luciferase reporter; host cell line lacks STAT1; AID 862, 2007; inhibition, % at 5.5 µM; 190,000 compounds, 0.89% hits;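 active = inhibition above the mean inhibition across all screened compounds plus 3 SD, cut at about 44% in these data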;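 also: 0% = DMSO only wells and 100% = 100 µM nifuroxazide control wells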
PPC-1+TRAIL kill – compounds killing PPC-1 cancer cells with TRAIL present, primary screen, TRAIL potentiator project, ATPLite luminescence, uHTS. PPC-1 cells + TRAIL, ATPLite viability luminescence. cell killing (% activity), % at 4 µM or 5 µM. 220,000 compounds, 0.41% hits. AID 1443, 2008;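 active = cell killing above 50% in the first pass at 4 µM, then a duplicate retest at 5 µM averaging 50% or more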;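 also: plate controls were cells with TRAIL plus DMSO for no effect and medium-only wells lacking cells for full effect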
STAT1 inh – STAT1 signaling inhibitors, primary screen, cell-based, HTS, luciferase reporter. AID 920, 2007. inhibition, % at 5.5 µM. 200,000 compounds, 0.35% hits. NIH 3T3 STAT1-luciferase reporter, IFN-gamma, luminescence;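 active = inhibition above a set limit, the mean inhibition across all tested compounds plus 3 SD, cut at about 34% in these data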;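 also: 0% = IFN-gamma with DMSO and 100% = IFN-gamma with 300 µM nifuroxazide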
HSP90 inh – HSP90 inhibitors, primary screen, cell lysate, luminescence; Rabbit reticulocyte lysate, luciferase refolding luminescence, 3 h; inhibition, % at 5.6 µM; 290,000 compounds, 0.91% hits; AID 1789, 2009;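 active = inhibition above the screen-wide mean plus 3 SD, computed separately per campaign, cut at about 16% in these data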;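 also: 0% = DMSO wells and 100% = 60 µM geldanamycin wells; inhibitors lower the luminescence because luciferase stays unfolded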
STAT3 act – IL-6 driven STAT3 reporter potentiators, primary screen, U3A cells, luciferase, luminescence, MLSCN library | IL-6 STAT3-luciferase reporter; 100% = signal with IL-6 EC80 alone | activation (% of control), % at 5.6 µM | 190,000 compounds, 0.91% hits;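 active = activation above the screen-wide mean of compound activation plus 3 SD, cut at about 130% in these data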;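 also: 0% = background luminescence of wells with medium and substrate only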
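Detection: reporter luminescence signal / Assay system: STAT1-lacking human U3A cells, STAT3 luciferase reporter / Incubation: compound pre-incubation 1 h before IL-6, then 6 h stimulation at 37 °C / Control set: IL-6-only high control / Read-out: % activation relative to IL-6 control / Probe or stimulus: Interleukin-6, 33 ng/mL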
TRAIL sens C8 – viability loss with TRAIL in NB7+C8 cells, primary screen, TRAIL sensitizer project, cell-based, ATPlite luminescence; inhibition (viability loss, TRAIL sensitization), % at 10 µM; 360,000 compounds, 1% hits; AID 624354, 2012;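 active = compounds causing at least 50% loss of cell viability in the single-dose screen, relative to plate controls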
Starred values were filed as active, the others as inactive; / = no result given. An excerpt weighted towards active compounds, which were near 2.3% of everything screened.

SMILES	STAT3 inh	PPC-1+TRAIL kill	STAT1 inh	HSP90 inh	STAT3 act	TRAIL sens C8
NNc1nc2c(-c3ccc(Cl)cc3)nnn2c2ccccc12	-54	29	-41	-3	144*	37
CC(C)(C)c1ccc(C(=O)Nc2cccc(C(=O)N3CCOCC3)c2)cc1	/	/	/	-4	/	63*
CCCN=Cc1sc2ccc(OCC)cc2c1O	15	2	-33	-2	90	5
CC(=O)Nc1cc2ccccc2oc1=O	4	-4	-10	-2	98	-5
O=C(Nc1nc2ccccc2n1CCN1CCCCC1)C1CCCCC1	7	6	7	-4	98	55*
CCn1c(SCC(=O)c2ccccc2)nc2ccccc2c1=O	24	15	-5	3	85	2
Cc1ccc(-c2nnn(CC(=O)O)n2)cc1	-2	19	-1	0	104	-1
COc1ccc(-c2nnc(SCC(=O)N3CCCCC3)o2)c(OC)c1	7	9	1	0	99	-6
CCc1ccc(C2CC(c3cccc(Cl)c3)n3nc(N)nc3N2)cc1 (stereo not given)	5	10	-11	-3	95	4
Oc1ccc(C=Nc2ccc3ncccc3c2)c(O)c1	-12	17	-5	5	115	/
Clc1nc2ccccc2cc1-c1nnn(-c2ccccc2)n1	/	8	-34	9	/	19
CC(C)CCCCCCCCCCCCC(=O)NCC(=O)NC1C(O)C(O)C(Nc2ncnc3nc[nH]c23)OC1C(O)CO (stereo not given)	/	/	/	/	/	65*
Fc1ccc(NC2=NCCCCC2)cc1	6	28	11	2	100	-7
CSc1ncccc1C(=O)OCC(=O)c1cc(C)n(CC2CCCO2)c1C (stereo not given)	/	32	/	4	/	48*
Nc1nc(C(F)(F)F)cc(=O)n1N	8	-19	-8	-1	99	-5
O=C(CS(=O)(=O)c1ccc(F)cc1)NCCS(=O)(=O)c1ccccc1	/	/	/	1	/	-3
O=[N+]([O-])c1ccc(/C=N/NC(=S)Nc2ccccc2F)o1	21	33	-6	6	86	25
O=C(OCC(=O)c1c[nH]c2ccccc12)c1cc(S(=O)(=O)N2CCOCC2)ccc1F	/	/	/	/	/	20
COc1ccc(O)c(/C=N/Nc2nc(Nc3ccccc3)nc(-n3nc(C)cc3C)n2)c1	14	-7	2	6	88	55*
C(/C=C/c1ccccn1)=C\c1ccccc1	/	/	/	/	/	51*
CCOC(=O)C1CCN(c2ccc(Cl)nn2)CC1	14	19	0	1	92	-9
COc1ccc(-c2nn(-c3ccccc3)cc2/C=N/O)cc1OC	/	/	/	6	/	8
COc1cc(/C=N/N=C2/C(=O)Nc3ccccc32)ccc1O	-13	22	5	1	110	74*
N#CCCn1[nH]c(-c2ccccc2)cc1=O	-4	12	-8	31*	106	-12
CC[n+]1c(/C=C/c2c[nH]c3ccccc23)ccc2cc(C)ccc21	59*	92*	58*	8	51	/
SMILES	STAT3 inh	PPC-1+TRAIL kill	STAT1 inh	HSP90 inh	STAT3 act	TRAIL sens C8
COCCNC(=O)/C(C#N)=C/c1cc(C)n(-c2ccc(C)cc2)c1C	7	48	-48	4	99	62*
N#C/C(=C(/O)CCl)c1nc2ccccc2[nH]1	-41	2	18	-3	134*	11
COc1cccc(NC(=O)c2ccc3c(c2)CCCC3)c1	/	/	/	1	/	65*
Cc1cccc2c(C(=O)N3CCN(C(=O)c4ccco4)CC3)cc(-c3cccc(Br)c3)nc12	-28	26	-1	2	128	9
CCc1cc(C(c2cccc(OC)c2)N2CCOCC2)c(NC(=O)c2ccccc2)s1 (stereo not given)	3	4	1	-5	102	-4
CCOC(=O)c1sc(NC(=O)c2ccc(OC(C)=O)cc2)nc1C	39	50	-19	6	69	65*
C/C=C/c1ccc(OCCCNC(C)CC)c(OC)c1 (stereo not given)	1	20	-5	2	104	-4
